Shown are actives, neighbours in structure and some others; about 2.4% of the full set was active somewhere.
NPY-Y1 PAM-ag: NPY-Y1 receptor potentiators or agonists, primary screen, cell-based. Neuropeptide Y receptor type 1 (Homo sapiens), P25929. 220,000 tested, 0.37% active. activation, % at 3.6 µM. NPY-Y1 expressing cells, potentiator/agonist activation; in the data active means activation above about 33%, passing the limit was not always enough;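 further: cells stimulated with NPY at EC10 then isoproterenol at EC100; 0% = low agonist plus stimulus and 100% = saturating agonist plus stimulus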
Target sequence (P25929 whole entry, looked up): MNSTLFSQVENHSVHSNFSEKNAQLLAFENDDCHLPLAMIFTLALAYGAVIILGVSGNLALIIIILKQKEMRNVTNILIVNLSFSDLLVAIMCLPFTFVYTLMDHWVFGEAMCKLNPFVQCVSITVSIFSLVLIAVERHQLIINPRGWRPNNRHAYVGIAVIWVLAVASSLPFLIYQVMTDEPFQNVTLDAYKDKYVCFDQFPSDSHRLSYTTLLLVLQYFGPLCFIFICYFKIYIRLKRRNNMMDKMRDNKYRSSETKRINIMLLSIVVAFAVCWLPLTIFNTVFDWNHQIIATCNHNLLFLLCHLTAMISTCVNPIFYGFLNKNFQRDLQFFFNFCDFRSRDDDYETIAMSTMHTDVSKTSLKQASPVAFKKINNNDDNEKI
NPY2 pot ag: NPY-Y2 potentiators or agonists, primary screen, cell-based. Neuropeptide Y receptor type 2 (Homo sapiens), P49146. cells expressing NPY-Y2, potentiator/agonist read-out. activation, % at 3.6 µM. 220,000 tested, 0.45% active. AID 1359, 2008; in the data active means activation above about 27%;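 further: cells stimulated with NPY near EC25 plus isoproterenol at EC100; 0% = vehicle plus submaximal agonist and 100% = vehicle plus saturating agonist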
NPY-Y2 antag: NPY-Y2 receptor antagonists, primary screen, cell-based | Neuropeptide Y receptor type 2 (Homo sapiens), P49146 | NPY-Y2 expressing cells, antagonist mode | inhibition, % at 2.7 µM | 140,000 tested, 0.99% active | AID 793, 2007; in the data active means inhibition above about 17%;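 further: 0% = vehicle with agonist challenge and 100% = reference antagonist with challenge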
NPY Y1 blocker: NPY-Y1 receptor antagonists, primary screen, cell-based; HEK293-CNG Y1 cells, membrane potential fluorescence; NPY at EC95, then isoproterenol; inhibition, % at 3.6 µM; 200,000 tested, 1% active;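 active means inhibition above the campaign mean inhibition of all tested compounds plus 3 SD, cut at about 20% in these data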;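 further: 0% = DMSO wells given NPY plus isoproterenol and 100% = isoproterenol alone without NPY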
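Material: Y1- and CNG-channel-expressing HEK293 cells / Probe or stimulus: NPY 25 nM then isoproterenol 1 µM plus Ro 20-1724 25 µM / Doses: 3.6 µM single dose, DMSO 0.4% / Schedule: compound incubation 1 h at room temperature, readout 45 min post-stimulation / Signal: membrane potential fluorescence / Benchmarks: isoproterenol-only wells as full block versus NPY-plus-isoproterenol wells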
S1P4 ag: S1P4 receptor agonists, primary screen, cell-based; Sphingosine 1-phosphate receptor 4 (Homo sapiens), O95977; S1P4-expressing cell line, agonist reporter assay; activation, % at 4.98 µM; 220,000 tested, 0.35% active; AID 1509, 2009; in the data active means activation above about 11%;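 further: 0% = DMSO vehicle and 100% = reference agonist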
S1P4 antagonist: S1P4 receptor antagonists, primary screen, cell-based; 220,000 tested, 0.26% active; S1P4-expressing cells, antagonist mode, reporter read-out; inhibition, % at 4.98 µM; Sphingosine 1-phosphate receptor 4 (Homo sapiens), O95977; in the data active means inhibition above about 29%;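 further: 0% = wells stimulated with agonist and 100% = vehicle wells without agonist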
S1P4 agonist cf: S1P4 receptor agonists, retest, confirmation, cell-based, high throughput. shares compounds with S1P4 ag. S1P4 agonist cell-based reporter assay. activation, % at 4.98 µM. 740 tested, 7% active. AID 1523, 2009; in the data active means activation above about 12%;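 further: 0% = vehicle and 100% = full reference agonist response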
S1P1 agonist: S1P1 receptor agonists, human, counter-screen for S1P4 agonist project, cell-based; shares compounds with S1P4 ag; S1P1 agonist cell-based assay, activation; activation, % at 4.98 µM; 740 tested, 4% active; in the data active means activation above about 21%;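 further: 0% = vehicle wells and 100% = reference agonist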
* = called active by the depositor; · = no result shown.

SMILES	NPY-Y1 PAM-ag	NPY2 pot ag	NPY-Y2 antag	NPY Y1 blocker	S1P4 ag	S1P4 antagonist	S1P4 agonist cf	S1P1 agonist
CN(C)S(=O)(=O)c1ccc(NC(=O)CN2CCCc3ccccc32)cc1	1.4	10.3	·	-4.1	0.4	-22.5	·	·
CC1CN(C(=O)COC(=O)c2ccc(NC(=O)CC#N)cc2)CC(C)O1 (configuration not stated)	-2.8	0.7	·	-3.3	11.1*	-5.4	-2.0	-3.2
Cn1c(CNc2nc3ccccc3n2CCN2CCCCC2)nc2ccccc21	-44.2	-16.3	5.9	7.1	-1.4	-6.4	·	·
Cc1onc(-c2ccccc2)c1C(=O)NCCN1CCOCC1	0.1	10.7	1.1	0.6	16.8*	5.7	-1.1	-3.5
CCOC(=O)c1cc(-c2ccco2)nc2c1c(C)nn2CCC#N	-5.9	-16.8	10.5	10.0	-0.7	5.5	·	·
COc1ccc(CCNS(=O)(=O)c2ccc3c(c2)OCCO3)cc1	-26.7	-18.3	9.3	3.3	-1.2	-2.1	·	·
O=C(Nc1ccc(N2CCCCC2)cc1)c1ccccn1	-9.8	0.5	·	-3.8	-0.4	6.4	·	·
O=C(CCSc1ccc(Cl)cc1)NC1CCCCC1	6.6	-5.7	2.0	6.3	0.6	-8.8	·	·
CCN(CC)S(=O)(=O)c1cccc(-c2nnc(SCC(=O)c3cc(C)n(C)c3C)o2)c1	-11.9	11.9	2.3	-0.8	3.2	-4.3	·	·
CC(C)CCNC(=O)C1CCC(CNc2c(N3CCCC3)c(=O)c2=O)CC1 (configuration not stated)	-6.1	-20.8	·	·	1.4	-10.3	·	·
COc1cccc(C2=NOC(C(=O)N3CCN(C(=O)c4ccco4)CC3)C2)c1 (configuration not stated)	-8.0	0.6	1.4	-1.3	37.2*	3.0	-0.3	-1.9
COc1cc(/C=C2\SC(=S)N(Nc3ccccc3)C2=O)ccc1O	-2.2	14.2	4.0	-2.2	0.4	-16.9	·	·
CCOC(=O)CSc1ccc(C(=O)Nc2ccc(Cl)cc2)cn1	-11.2	-1.0	·	-0.5	0.9	-8.3	·	·
Cc1cc(OC(=O)c2ccco2)c2c(C)cc(=O)oc2c1	-28.1	-10.6	2.6	2.1	-0.4	-10.5	·	·
Clc1ccc(C2CC(c3cccs3)n3ncnc3N2)c(Cl)c1 (configuration not stated)	-2.7	-18.9	·	-1.2	27.2*	5.2	-1.7	-4.6
O=C(Nc1ccc(OCC(F)(F)C(F)F)c(C(F)(F)F)c1)c1ccccc1	-38.6	-15.0	1.1	2.3	0.1	-6.9	·	·
N/C(=N/O)c1ccccc1N1CCC(Cc2ccccc2)CC1	1.8	5.7	·	9.5	-0.7	-2.9	·	·
CC(C)Sc1nc2ccc(Br)cc2[nH]1	19.6	-0.5	·	8.4	13.8*	-15.2	-2.2	1.6
CC(=O)Nc1ccc(S(=O)(=O)n2nc(-c3ccc(C)cc3)nc2N)cc1	17.4	15.4	-4.0	-3.7	20.5*	0.2	-1.3	0.2
Cc1cc(NC(=O)CCC(=O)N(CC(=O)NC2CCCC2)Cc2cccs2)no1	-5.1	0.1	·	-1.2	32.9*	-6.4	-1.9	-2.9
N=C(N)c1ccc(OCCCCCOc2ccc(C(=N)N)cc2)cc1	-4.7	5.5	-0.2	-4.7	2.8	-12.1	·	·
NS(=O)(=O)c1ccc(CCNC(=O)CCCC2=NS(=O)(=O)c3ccccc3N2)cc1	4.4	0.8	2.1	6.2	17.3*	-4.6	-1.4	-1.8
CC(C)n1c(=NC(=O)c2ccco2)c(C#N)cc2c(=O)n3ccccc3cc21	10.0	3.8	3.7	14.0	11.8*	-30.3	-0.1	8.8
COc1ccc2[nH]c3c(=O)n4c(nc3c2c1)SCCC4	3.3	-30.8	·	-0.6	35.7*	3.7	-1.7	-3.6
CC(C)(C)c1ccc(N2C(=O)CSC2c2cccnc2)cc1 (configuration not stated)	9.5	9.7	·	·	98.7*	12.1	-1.2	-6.3
SMILES	NPY-Y1 PAM-ag	NPY2 pot ag	NPY-Y2 antag	NPY Y1 blocker	S1P4 ag	S1P4 antagonist	S1P4 agonist cf	S1P1 agonist
O=C(CSCc1ccc(Cl)cc1)Nc1ccc(S(=O)(=O)N2CCCCCC2)cc1	27.3	10.5	2.7	0.8	14.6*	-10.7	-2.6	-5.1
Cc1cccc(C)c1N(Cc1ccccc1F)S(C)(=O)=O	-4.0	-14.2	·	1.7	32.9*	4.5	-1.7	-2.0
COCCn1c(C)cc(/C=C2/NC(=O)N(c3cccc(Cl)c3)C2=O)c1C	16.6	11.8	·	-0.8	105.0*	-12.9	-1.3	-2.5
O=C(Nn1c(-c2ccccc2)nc2ccccc2c1=O)c1cccs1	0.5	-4.2	-1.1	-3.5	-0.5	-0.8	·	·
CN=C1S/C(=C\c2cc(C)n(-c3ccccc3F)c2C)C(=O)N1C	12.3	11.8	10.1	3.0	58.5*	-35.4	89.3*	72.2*
O=C(CNC(=O)c1ccc(F)cc1)N/N=C/c1cn[nH]c1-c1ccccc1	7.4	1.7	1.8	-10.5	16.5*	-18.9	-2.0	-2.8
C=CCn1c(SCC(=O)Nc2nnc(CC)s2)nnc1-c1ccco1	10.8	2.9	0.2	-2.7	29.1*	-15.5	-1.3	0.5
COc1ccc(NS(=O)(=O)c2cccc(C(=O)N/N=C/c3ccc(O)cc3)c2)cc1	11.1	5.4	·	1.9	0.6	-18.8	·	·
COC(=O)CSc1nc(-c2ccccc2)nc2ccc(F)cc12	-15.7	2.4	-1.0	4.0	1.2	-3.1	·	·
CN1CCN(C(=O)C(N)Cc2ccccc2)CC1 (configuration not stated)	-6.6	-7.4	·	1.6	18.4*	4.3	-2.1	-1.2
N#Cc1nc(-c2ccc(Cl)cc2)oc1NCc1ccco1	11.2	11.1	2.2	2.9	-0.7	5.6	·	·
O=C(c1ccccc1)N1CCC(c2nc3c(nnn3Cc3ccccc3Cl)c(=O)[nH]2)CC1	-2.3	12.1	5.7	3.2	54.8*	-6.7	-2.0	-1.7
COc1ccc(CC(=O)Nc2nnc(C(C)(C)C)s2)cc1OC	13.0	-3.8	·	-0.5	31.8*	-15.9	-0.9	-10.9
CCN(CC)c1ccc2c(C)c(Cl)c(=O)oc2c1	-2.5	-17.4	·	3.7	15.9*	-3.7	8.5	9.3
Clc1ccc(OCc2cnc(Cl)s2)cc1	-12.1	5.5	7.7	-1.9	0.3	-13.4	·	·
Nc1nc(NCC2CCCO2)nc(Nc2ccc(F)cc2)c1[N+](=O)[O-] (configuration not stated)	3.8	6.8	1.8	-1.7	25.3*	-10.4	-2.6	-1.2

Assay outcomes from PubChem.
